How the values were obtained:
[1] = Specificity index, ratio of IC50 for human THP1 cells to IC50 for Trichomonas vaginalis TVR87; parameters: species or system THP-1
Outline: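 Specificity index = IC50 against THP1 cells (72 h, propidium iodide flow cytometry) divided by IC50 against T. vaginalis (48 h, trypan blue).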

Salmonella typhimurium [2] = experiment: Induction of mutagenicity in Salmonella Typhimurium TA100 assessed as number of revertant per nmol after 48 hrs; assay type: toxicity, organism-based; conditions: salmonella enterica subsp. enterica serovar typhimurium
Outline: (§1)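 TA100 grown overnight in Nutrient Broth No. 2 with ampicillin. Bacteria preincubated 60 min at 37 °C with shaking with compound in DMSO and 0.1 mL PBS (0.15 M, pH 7.4). Top agar containing histidine/biotin added, then plated on Vogel-Bonner agar. Revertants counted after 48 h. Four consecutive doses in triplicate plates; solvent control in quadruplicate. Mutagenic power given as revertants per amount of compound.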

THP-1 = experiment: Cytotoxicity against human THP1 cells after 72 hrs by propidium iodide-based flow cytometry; assay type: cell-based; conditions: THP-1, 72 h
Outline: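 THP1 monocytes kept in RPMI with 10% foetal calf serum, 25 mM HEPES, 25 mM NaHCO₃ and 1% L-glutamine/penicillin-streptomycin at 37 °C, 6% CO₂. Cells at 10⁵ cells/mL exposed for 72 h to various concentrations from DMSO stocks. Drug-free and 0.5% DMSO final controls run alongside. Living cells counted by propidium iodide flow cytometry.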

Salmonella typhimurium [3] = experiment: Induction of mutagenicity in Salmonella Typhimurium TA100 assessed as number of revertant per nmol after 48 hrs relative to metranidazole; assay type: toxicity, organism-based; conditions: salmonella enterica subsp. enterica serovar typhimurium
Salmonella typhimurium [4] = experiment: Induction of mutagenicity in Salmonella Typhimurium YG1042 assessed as number of revertant per nmol after 48 hrs; assay type: toxicity, organism-based; conditions: salmonella enterica subsp. enterica serovar typhimurium
Outline: (§2)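 YG1042, a TA100 derivative, grown overnight in Nutrient Broth No. 2 with ampicillin and kanamycin. Bacteria preincubated 60 min at 37 °C with shaking with compound in DMSO and 0.1 mL PBS (0.15 M, pH 7.4). Top agar containing histidine/biotin added, then plated on Vogel-Bonner agar. Revertants counted after 48 h. Four doses in triplicate plates; solvent control in quadruplicate. Mutagenic power given as revertants per amount of compound.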

Salmonella typhimurium [5] = experiment: Induction of mutagenicity in Salmonella Typhimurium YG1042 assessed as number of revertant per nmol after 48 hrs relative to metranidazole; assay type: toxicity, organism-based; conditions: salmonella enterica subsp. enterica serovar typhimurium
Salmonella typhimurium [6] = experiment: Ratio of number of revertant per nmol of drug for Salmonella Typhimurium YG1042 to number of revertant per nmol of drug for Salmonella Typhimurium TA100; assay type: toxicity, organism-based; conditions: salmonella enterica subsp. enterica serovar typhimurium
Salmonella typhimurium [7] = experiment: Induction of mutagenicity in Salmonella Typhimurium TA100 assessed as number of revertant per ug after 48 hrs; assay type: toxicity, organism-based; conditions: salmonella enterica subsp. enterica serovar typhimurium; outline: as §1
Salmonella typhimurium [8] = experiment: Induction of mutagenicity in Salmonella Typhimurium YG1042 assessed as number of revertant per ug after 48 hrs; assay type: toxicity, organism-based; conditions: salmonella enterica subsp. enterica serovar typhimurium; outline: as §2
Trichomonas vaginalis = experiment: Antitrichomonas activity against Trichomonas vaginalis TVR87 after 48 hrs by trypan blue staining; assay type: functional, organism-based; conditions: TVR87, 48 h
Outline: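 T. vaginalis TVR87 trophozoites grown in TM 161 medium with 10% heat-inactivated horse serum, used one day after subculture in log phase. Assay at 5 × 10³ trophozoites/mL, triplicate cultures, incubated anaerobically at 37 °C for 48 h with a range of compound concentrations from DMSO stocks. DMSO 0.1% final served as negative control. Viable cells counted by trypan blue.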

Structure (SMILES)	Ratio IC50 [1]	Activity (Salmonella typhimurium [2])	IC50 (THP-1) [µM]	Activity (Salmonella typhimurium [3])	Activity (Salmonella typhimurium [4])	Activity (Salmonella typhimurium [5])	Ratio (Salmonella typhimurium [6])	Activity (Salmonella typhimurium [7])	Activity (Salmonella typhimurium [8])	IC50 (Trichomonas vaginalis) [µM]
Cc1nc(CS(=O)(=O)c2ccc(Br)cc2)c([N+](=O)[O-])n1C	493	6.59	326	0.79	12.32	0.15	1.9	17.61	32.91	0.66
Cn1cncc1[N+](=O)[O-]	>3125	15.48	> 1970	1.85	197.14	2.34	12.7	121.79	1551.06	0.629
Cn1cnc(CS(=O)(=O)c2ccccc2)c1[N+](=O)[O-]	>4460	14.32	> 888	1.71	49.69	0.59	3.5	50.91	176.64	0.199
Cc1nc(CS(=O)(=O)c2ccccc2)c([N+](=O)[O-])n1CCO	>500	0.56	> 768	0.07	2.72	0.03	4.9	1.72	8.36	1.54
Cc1ccc(S(=O)(=O)Cc2nc(C)n(CCO)c2[N+](=O)[O-])cc1	880	1.57	59	0.19	2.08	0.02	1.3	4.62	6.14	0.067
Cc1ccc(S(=O)(=O)Cc2nc(C)n(CC(C)O)c2[N+](=O)[O-])cc1 (stereo not given)	>5701	0.73	> 707	0.09	2.39	0.03	3.3	2.07	6.76	0.124
Cc1ccc(S(=O)(=O)Cc2ncn(C)c2[N+](=O)[O-])cc1	>5458	20.59	> 846	2.46	54.74	0.65	2.7	69.71	185.37	0.155
Cc1nc(CS(=O)(=O)c2ccc(Cl)cc2)c([N+](=O)[O-])n1CC(C)O (stereo not given)	>912	0.81	> 668	0.1	1.39	0.02	1.7	2.18	3.72	0.732
Cc1nc(CS(=O)(=O)c2ccc(Br)cc2)c([N+](=O)[O-])n1CC(C)O (stereo not given)	301	1.41	126	0.17	1.29	0.02	0.9	3.36	3.08	0.418
Cc1nc(CS(=O)(=O)c2ccc(F)cc2)c([N+](=O)[O-])n1CC(C)O (stereo not given)	>293		> 699							2.38
Cc1nc(CS(=O)(=O)c2ccc(Cl)cc2)c([N+](=O)[O-])n1C	74	2.36	68	0.28	8.31	0.1	3.5	7.15	25.21	0.918
Cc1ccc(S(=O)(=O)Cc2nc(C)n(C)c2[N+](=O)[O-])cc1	684	4.65	242	0.56	17	0.2	3.7	15.03	54.97	0.355
Cn1cnc(CS(=O)(=O)c2ccc(Cl)cc2)c1[N+](=O)[O-]	1101	44.03	174	5.27	52.85	0.63	1.2	139.44	167.38	0.158
Cc1nc(CS(=O)(=O)c2ccc(Br)cc2)c([N+](=O)[O-])n1CCO	75	1.1	124	0.13	3.73	0.04	3.4	2.73	9.123	1.64
Cn1cnc(CS(=O)(=O)c2ccc(Br)cc2)c1[N+](=O)[O-]	>1761	14.92	> 694	1.78	59.22	0.7	4	41.41	164.42	0.394
Cc1nc(CS(=O)(=O)c2ccccc2)c([N+](=O)[O-])n1C	>3525	8.24	> 846	0.99	21.91	0.26	2.7	27.91	74.18	0.24
Cc1nc(CS(=O)(=O)c2ccc(F)cc2)c([N+](=O)[O-])n1CCO	>416	0.66	> 728	0.08	3.46	0.04	5.3	1.91	10.09	1.75
Cc1nc(CS(=O)(=O)c2ccc(F)cc2)c([N+](=O)[O-])n1C	>312	1.48	> 797	0.18	7.6	0.09	5.1	4.72	24.26	2.55
Cc1nc(CS(=O)(=O)c2ccccc2)c([N+](=O)[O-])n1CC(C)O (stereo not given)	679	0.88	418	0.1	3.65	0.04	4.2	2.58	10.76	0.615
Cc1nc(CS(=O)(=O)c2ccc(Cl)cc2)c([N+](=O)[O-])n1CCO	13136	2.24	578	0.27	5.3	0.06	2.4	6.22	14.73	0.044
Cn1cnc(CS(=O)(=O)c2ccc(F)cc2)c1[N+](=O)[O-]	>2500	10.53	> 835	1.26	47.09	0.56	4.5	35.17	157.34	0.334
Cc1ncc([N+](=O)[O-])n1C [DIMETRIDAZOLE]	>2501	21.71	> 1770	2.6	222.71	2.64	10.3	153.8	1578.04	0.708
Cc1ncc([N+](=O)[O-])n1CCO [METRONIDAZOLE]			> 1460							2.75
Cc1ncc([N+](=O)[O-])n1CC(C)O (stereo not given) [SECNIDAZOLE]	>1666	4.77	> 1350	0.57	23.78	0.28	5	25.74	128.44	0.81

Reference: ChEMBL document CHEMBL1153877, “Lowering of 5-nitroimidazole's mutagenicity: towards optimal antiparasitic pharmacophore” (Eur J Med Chem, 2009)
